# The list is not random: actives were taken first. Their share in the collection is about 3.8%.
# KCNQ1 pot: potentiators or activators of KCNQ1 channel, primary screen, cell-based, thallium flux, high-throughput; B-score at 10 µM; AID 2648, 2010; Potassium voltage-gated channel subfamily KQT member 1 (Homo sapiens), P51787; 310,000 tested, 0.35% active; CHO-K1 KCNQ1, thallium flux FluxOR fluorescence; hits give high values;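 active = fluorescence ratio B-score, a plate-corrected score, at least three library SD, with initial intensity B-score within 5 SD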
#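 Assay system: stable KCNQ1 CHO-K1 line; medium: assay buffer, equal DMSO in all wells; timing: 90 min dye loading and 20 min compound exposure, both at room temperature; technique: kinetic FluxOR thallium fluorescence, 10-s 1-Hz baseline, 110-s post-stimulus read; read-out basis: B score of baseline-normalized fluorescence ratio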
# Kir21 block: inhibitors of mouse Kir2.1 inward-rectifier potassium channel; Inward rectifier potassium channel 2 (Mus musculus), P35561; HEK293-Kir2.1, FluxOR thallium flux fluorescence; hits give low values; B-score at 10 µM; 310,000 tested, 0.85% active; AID 1672, 2009;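 active = fluorescence ratio B-score at or below minus 3 SD of library scores, with starting-brightness B-score within 2 SD, cut at about -4.2 in these data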;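 note: channel flux triggered by added potassium and thallium sulfate stimulus; B-score of peak minus minimum fluorescence over baseline after thallium stimulus; more negative B-score means stronger Kir2.1 block with less thallium influx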
# KCNK9 inh: KCNK9 potassium channel inhibitors, primary screen, HEK293 cells, thallium flux; AID 488922, 2010; Potassium channel subfamily K member 9 (Homo sapiens), Q9NPC2; B-score at 10 µM; 310,000 tested, 1.2% active; FluxOR thallium flux fluorescence; hits give low values;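 active = ratio B-score over 3 SD below the library mean, with starting fluorescence within 5 SD of its mean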;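 note: negative B-score means less thallium flux so channel inhibition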
# KCNQ1 block: inhibitors of human KCNQ1 channel, primary screen, cell-based, thallium flux, high-throughput. AID 2642, 2010. CHO-K1 KCNQ1, FluxOR thallium flux fluorescence; hits give high values. Potassium voltage-gated channel subfamily KQT member 1 (Homo sapiens), P51787. 310,000 tested, 1.3% active. B-score at 10 µM;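 active = compounds whose thallium flux B-score, printed positive for inhibition, exceeds three library SD while starting fluorescence stays within three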;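 note: channel opened by potassium depolarization with thallium stimulus after 20 min compound exposure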
# hERG rescue: hERG rescue from dofetilide block, primary screen, cell-based, CHO-hERG, FluxOR thallium flux, dofetilide IC70. Voltage-gated inwardly rectifying potassium channel KCNH2 (Homo sapiens), Q12809. 310,000 tested, 0.51% active. activation (rescue from dofetilide block), less the hit threshold, % at 10 µM. AID 1511, 2009. dofetilide IC70 present;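 active = activation above the mean of controls blocked by dofetilide plus 5 SD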;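 note: thallium influx through hERG after potassium depolarization seen as dye fluorescence rise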
# KCNK3 block: human KCNK3 channel inhibitors, primary screen, CHO cells, FluxOR thallium flux, B-score | 340,000 tested, 0.84% active | Potassium channel subfamily K member 3 (Homo sapiens), O14649 | B-score at 10 µM | FluxOR fluorescence; hits give low values;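 active = B-score under library mean minus 4 SD, starting fluorescence ratio at most library mean plus 5 SD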;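 note: more negative B-score means stronger inhibition of thallium flux through KCNK3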
# KCNQ1 inh valid: KCNQ1 potassium channel inhibitors, confirmation, cell-based, Tl flux, duplicate; shares compounds with KCNQ1 block; KCNQ1 cell line, FluxOR thallium flux fluorescence; inhibition, % at 10 µM; 1,600 tested, 93% active; AID 588353, 2011;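 active = primary screen active, with duplicate mean exceeding buffer control mean plus 3 SD of buffer wells, cut at about 28% in these data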;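 note: 0% = buffer control ratio and 100% = XE991 inhibitor control ratio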
# CHO KCNQ1 ctr: thallium flux effects in parental CHO cells, counter-screen for KCNQ1 inhibitor project, cell-based, Tl flux; fluorescence ratio (Tl flux) at 10 µM; 1,600 tested, 21% active; AID 588366, 2011; parental CHO-K1, FluxOR thallium flux fluorescence ratio; hits give low values; zero means no signal rise above baseline; shares compounds with KCNQ1 block;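 active = mean of duplicate thallium-flux fluorescence ratios in parental host cells more than 5 SD below the buffer control mean, cut at about 0.38 in these data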;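 note: ratio is peak minus minimum fluorescence divided by baseline fluorescence; actives read low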
# KCNQ1 ephys val: KCNQ1 channel inhibitors, confirmation, orthogonal assay, cell-based, automated electrophysiology; KCNQ1-CHO cells, automated patch clamp current; calls only at 10 µM; shares compounds with KCNQ1 block; 490 tested, 20% active;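 active = KCNQ1 current drop exceeding 3 SD of negative control wells, seen in both duplicate runs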;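 note: steady state current during a 2 s step from -80 to +40 mV; negative values mean current inhibition and positive values mean potentiation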
# KCNQ2 inh: KCNQ2 channel inhibition, selectivity assay for KCNQ1 inhibitor project, cell-based. inhibition, % at 10 µM. KCNQ2 cells, FluxOR thallium flux fluorescence. shares compounds with KCNQ1 block. 1,600 tested, 71% active;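 active = mean percent inhibition of the KCNQ2 thallium signal more than 5 SD above the buffer-only control wells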;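 note: KCNQ2 expressed in CHO cells; 0% = buffer control wells and 100% = XE-991 inhibitor control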
# KCNQ1 KCNE1 spec: KCNQ1/KCNE1 channel inhibition, selectivity assay for KCNQ1 inhibitor project, CHO-K1 cells, thallium flux, FluxOR. shares compounds with KCNQ1 block. FluxOR thallium flux fluorescence. inhibition, % at 10 µM. 1,600 tested, 77% active;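 active = mean percent inhibition of duplicate wells above the buffer-only control mean plus 3 SD of those controls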;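 note: 0% = buffer only wells and 100% = XE-991 inhibitor control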
# KCNK9 inh conf: KCNK9 potassium channel inhibitors, confirmation, HEK293 cells, thallium flux, duplicate | 4,900 tested, 43% active | AID 492992, 2010 | shares compounds with KCNK9 inh | FluxOR thallium flux fluorescence | inhibition, % at 10 µM;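 active = thallium signal inhibited by more than 5 SD of the compound-free buffer control wells, on both duplicate plates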;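 note: 0% = assay buffer control wells without compound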
# Kir2-1 spec: mouse Kir2.1 channel inhibition, confirmation, selectivity assay for KCNK9 modulator project, cell-based, HEK293, thallium flux. 4,900 tested, 4% active. shares compounds with KCNK9 inh. inhibition, % at 10 µM. Kir2.1 cells, FluxOR thallium flux fluorescence;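 active = thallium signal drop more than 5 SD beyond the mean of the no-compound control wells, seen in both duplicate plates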;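 note: signal is fluorescence rise after thallium addition divided by baseline fluorescence; plate controls were assay buffer only for no effect and full block by chlorpromazine control for full effect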
# HEK293 Tl ctr: thallium flux in non-induced HEK293 cells, confirmation, counter-screen for KCNK9 inhibitor project, cell-based, second counter screen, non-induced KCNK9-HEK293 | shares compounds with KCNK9 inh | FluxOR thallium flux | inhibition, % at 10 µM | 4,900 tested, 40% active;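 active = thallium signal drop beyond 5 SD of the untreated control mean, on both duplicate plates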;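 note: plate controls were buffer only IC0 wells for no effect and SID17386958 at its maximal inhibitory level for full effect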
# KCNK3 confirm: retest of human KCNK3 channel inhibitors, confirmation, CHO cells, FluxOR thallium flux, triplicate | shares compounds with KCNK3 block | FluxOR fluorescence; 0% buffer, 100% carvedilol maximal block | ratio percent of control, % at 10 µM | 2,400 tested, 99% active;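 active = ratio percent of control, averaged over triplicates, above buffer control mean plus 5 SD, cut at about 64% in these data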;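 note: ratio is the fluorescence rise from min to max over baseline after thallium stimulus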
# KCNK3 uninduced: thallium flux inhibition in non-induced cells, primary screen, counter-screen for KCNK3 inhibitor project, cell-based, non-induced KCNK3 line, FluxOR thallium, triplicate; thallium flux ratio (lower = more inhibition) at 10 µM; non-induced KCNK3 parental cells; hits give low values; 2,400 tested, 40% active; shares compounds with KCNK3 block;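 active = thallium flux ratio, averaged over three wells, more than 5 SD below the buffer control mean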;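 note: host cells are CHO cells without KCNK3 induction; ratio is peak minus trough fluorescence over baseline then normalized to buffer controls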
# Numbers without * were called inactive; i = inactive; / = no result shown; + = active, no number.
SMILES,KCNQ1 pot,Kir21 block,KCNK9 inh,KCNQ1 block,hERG rescue,KCNK3 block,KCNQ1 inh valid,CHO KCNQ1 ctr,KCNQ2 inh,KCNQ1 KCNE1 spec,KCNK3 confirm,KCNK3 uninduced,others
Cc1ccc(N2C(=O)CCC(C(=O)O)C2c2cccs2)cc1 (stereo not given),i,0.01,i,i,-2,i,/,/,/,/,/,/,
O=C(CN1CCCCC1)N1N=C(c2cccs2)CC1c1cccs1 (stereo not given),i,0.82,i,i,-11,i,/,/,/,/,/,/,
COc1ccc(Nc2nc(N)nc(C(F)(F)F)n2)c(OC)c1,i,1.3,i,i,-4,i,/,/,/,/,/,/,
CSc1ccc(CN(C)C(C)C(=O)NCC2CCCCC2)cc1 (stereo not given),i,-0.56,i,6*,-7,-9.4*,66*,0.47,69%*,80%*,95*,i,
Oc1ccc2ccccc2c1C=NCc1ccccc1,i,0.06,i,i,-3,i,/,/,/,/,/,/,KCNK9 inh conf=i;Kir2-1 spec=i;HEK293 Tl ctr=i
CC(C(=O)NCC1CCCCC1)N(C)Cc1ccc(Cl)cc1 (stereo not given),i,-1.7,-7.2*,9*,-18,-9.7*,76*,0.38*,69%*,98%*,105*,i,
FC(F)(F)c1cccc(OCCN2CCN(Cc3ccccc3)CC2)c1,i,-1.1,i,i,-6,i,/,/,/,/,/,/,KCNK9 inh conf=i;Kir2-1 spec=i;HEK293 Tl ctr=i
CCOc1ncccc1C(=O)Nc1cccc(-c2nc3cccnc3s2)c1,i,0.05,-10*,i,-11,-9.6*,/,/,/,/,101*,i,KCNK9 inh conf=i;Kir2-1 spec=i;HEK293 Tl ctr=i
O=C(C1=C(O)C(=O)N(CC2CCCO2)C1c1ccccc1F)c1ccco1 (stereo not given),i,-0.32,i,i,-5,i,/,/,/,/,/,/,
Cc1sc(NC(=O)c2ccccc2)c(C(=O)c2ccccc2)c1C,i,2.3,i,i,-10,i,/,/,/,/,/,/,KCNK9 inh conf=i;Kir2-1 spec=i;HEK293 Tl ctr=i
Cc1ccc(Nc2nc(NCCO)c3ccccc3n2)cc1C,i,-6.9*,i,7*,-20,-12*,102*,0.39,66%*,84%*,128*,i,KCNQ1 ephys val=i
Clc1ccc(/C=C/c2nc3ccccc3[nH]2)c(Cl)c1,i,0.03,i,14*,-17,-11*,112*,0.32*,107%*,76%*,115*,0.1*,
Cc1cc(C)c2c(c1)-c1c(ssc1=S)C(C)(C)N2C(=O)CSc1nncn1C,i,-3.8,i,i,-6,i,/,/,/,/,/,/,
CC(C1CC1)N(Cc1ccccc1)C(=S)Nc1cccc(C(F)(F)F)c1 (stereo not given),i,-0.62,-13*,i,-6,-9.2*,/,/,/,/,125*,i,KCNK9 inh conf=56%*;Kir2-1 spec=i;HEK293 Tl ctr=39%*
COc1cccc(-c2cc3nc4c(c(NCC(C)(C)CN(C)C)n3n2)CCCC4)c1,i,0.8,i,9*,-10,-10*,86*,0.45,95%*,116%*,120*,i,
Cc1ccc(NC(=O)c2ccccc2OCc2c(C)noc2C)cc1S(=O)(=O)N(C)C,/,/,/,/,/,i,/,/,/,/,/,/,
CCN1C=C(Cc2ccccc2C)C2=C(C1)C(c1ccccc1C)C(C#N)=C(N)O2 (stereo not given),i,-0.41,-6.7*,12*,-21,-8.9*,116*,0.32*,105%*,104%*,118*,0.13*,
CC(=O)c1c(C)[nH]c(C(=O)Nc2ccc(C)c(S(=O)(=O)Nc3ccc(C)cc3C)c2)c1C,i,-0.33,-7.8*,12*,-15,-13*,142*,0.44,142%*,+,137*,i,KCNQ1 ephys val=i

# Assay outcomes (PubChem BioAssay)
